# pIC50, pKi: −log10 of the molar value.
# Columns and labels:
# [1] = target: Induced myeloid leukemia cell differentiation protein Mcl-1 (Homo sapiens, UniProt Q07820); assay: Competitive binding affinity to Mcl-1 (unknown origin) using 5-FAM-Bid-BH3 peptide preincubated for 30 mins before 5-FAM-Bid-BH3 peptide addition and measured 20 mins after 5-FAM-Bid-BH3 peptide addition by fluorescence polarization assay
# Outline: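 Mcl-1 preincubated 30 min at room temperature with compound in PBS (pH 7.3; 140 mM NaCl, 2.7 mM KCl, 1.8 mM KH₂PO₄). IC50 fitted, Ki calculated; three separate experiments.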
# [2] = target: Bcl-2-like protein 1 (Homo sapiens, UniProt Q07817); assay: Competitive binding affinity to Bcl-XL (unknown origin) using 5-FAM-Bid-BH3 peptide preincubated for 30 mins before 5-FAM-Bid-BH3 peptide addition and measured 20 mins after 5-FAM-Bid-BH3 peptide addition by fluorescence polarization assayy
# Outline: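 Same FP competition with FAM-Bid-BH3 peptide at 10 nM final in PBS pH 7.3. Protein and compound preincubated 30 min at room temperature. Final Bcl-2 376 nM, final Bcl-XL 170 nM. Polarization read at ex 485/em 535 nm in triplicate. IC50 fitted, then converted to Ki.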
# [3] = Antiproliferative activity against human PC3 cells after 48 hrs by MTT assay; assay type: functional, cell-based; details: PC-3, 48 h
# Outline: (§1)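 Cells grown in RPMI1640 with 10% fetal bovine serum at 37 °C, 5% CO₂. Log-phase cells seeded at 5000 per well and incubated 12 h, then exposed to a range of compound concentrations for 48 h. MTT (5 mg/mL) added for 4 h, medium removed, formazan dissolved in DMSO, absorbance read. IC50 reported.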
# [4] = target: Apoptosis regulator Bcl-2 (Homo sapiens, UniProt P10415); assay: Competitive binding affinity to Bcl-2 (unknown origin) using 5-FAM-Bid-BH3 peptide preincubated for 30 mins before 5-FAM-Bid-BH3 peptide addition and measured 20 mins after 5-FAM-Bid-BH3 peptide addition by fluorescence polarization assay
# Outline: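 Same FP competition with FAM-Bid-BH3 peptide at 10 nM final in PBS pH 7.3. Protein and compound preincubated 30 min at room temperature. IC50 fitted, then converted to Ki.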
# [5] = system: K562; assay: Antiproliferative activity against human K562 cells after 48 hrs by MTT assay; assay type: functional, cell-based; details: K562, 48 h; outline: as §1
# [6] = system: MDA-MB-231; assay: Antiproliferative activity against human MDA-MB-231 cells after 48 hrs by MTT assay; assay type: functional, cell-based; details: MDA-MB-231, 48 h; outline: as §1
# Bcl-2-like protein 1, sequence (Q07817 whole entry): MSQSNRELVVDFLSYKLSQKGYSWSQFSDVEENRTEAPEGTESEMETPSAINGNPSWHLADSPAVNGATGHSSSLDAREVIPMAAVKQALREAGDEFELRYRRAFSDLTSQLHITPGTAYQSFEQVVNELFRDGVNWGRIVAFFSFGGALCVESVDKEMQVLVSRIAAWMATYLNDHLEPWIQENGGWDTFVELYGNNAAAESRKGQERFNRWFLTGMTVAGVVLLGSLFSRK
# Apoptosis regulator Bcl-2, sequence (P10415 whole entry): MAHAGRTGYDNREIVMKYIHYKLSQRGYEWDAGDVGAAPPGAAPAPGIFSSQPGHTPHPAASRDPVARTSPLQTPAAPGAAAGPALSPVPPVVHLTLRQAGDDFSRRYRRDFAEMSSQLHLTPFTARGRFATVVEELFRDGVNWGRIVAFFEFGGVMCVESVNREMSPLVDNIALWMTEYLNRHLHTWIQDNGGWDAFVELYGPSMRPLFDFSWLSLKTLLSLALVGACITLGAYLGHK
# Induced myeloid leukemia cell differentiation protein Mcl-1, sequence (Q07820 whole entry): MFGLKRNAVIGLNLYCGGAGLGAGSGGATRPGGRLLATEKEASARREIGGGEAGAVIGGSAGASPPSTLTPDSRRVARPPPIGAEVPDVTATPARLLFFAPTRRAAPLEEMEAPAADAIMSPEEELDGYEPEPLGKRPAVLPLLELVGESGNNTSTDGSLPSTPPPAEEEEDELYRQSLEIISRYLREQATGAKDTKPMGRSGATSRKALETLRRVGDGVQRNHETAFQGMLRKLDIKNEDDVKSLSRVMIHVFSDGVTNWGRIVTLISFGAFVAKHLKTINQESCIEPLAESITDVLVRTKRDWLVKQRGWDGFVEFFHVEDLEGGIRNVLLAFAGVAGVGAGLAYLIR
structure (smiles),measurement,setting,value
CC(C)[C@H](NC(=O)[C@@H]1C[C@H](Oc2ccc(-c3ccccc3)cc2)CN1C(=O)OC(C)(C)C)C(=O)O,pKi,[1],< 5.00
Cc1ccc(-c2ccc(O[C@H]3C[C@@H](C(=O)N[C@@H](Cc4ccccc4)C(=O)NS(=O)(=O)c4ccc(C)cc4)N(C(=O)OC(C)(C)C)C3)cc2)cc1,pKi,[1],5.72
Cc1ccc(-c2ccc(O[C@H]3C[C@@H](C(=O)N[C@@H](Cc4ccccc4)C(=O)NS(=O)(=O)c4ccc(Cl)c([N+](=O)[O-])c4)N(C(=O)OC(C)(C)C)C3)cc2)cc1,pKi,[2],5.06
same,pIC50,[3],4.87
same,pKi,[4],5.34
same,pIC50,[5],4.65
same,pIC50,[6],4.81
CC(C)(C)OC(=O)N1C[C@@H](Oc2ccc(-c3ccccc3)cc2)C[C@H]1C(=O)N[C@@H](Cc1ccc(Br)cc1)C(=O)NS(=O)(=O)c1ccc(Cl)c([N+](=O)[O-])c1,pKi,[2],5.66
same,pIC50,[3],4.97
same,pKi,[4],6.03
same,pIC50,[5],4.64
same,pIC50,[6],4.87
CC(C)(C)OC(=O)N1C[C@@H](Oc2ccc(Br)cc2)C[C@H]1C(=O)N[C@@H](Cc1ccccc1)C(=O)O,pKi,[1],< 5.00
CC(C)[C@H](NC(=O)[C@@H]1C[C@H](Oc2ccc(Br)cc2)CN1C(=O)OC(C)(C)C)C(=O)O,pKi,[1],< 5.00
CC(C)C[C@H](NC(=O)[C@@H]1C[C@H](Oc2ccc(-c3ccccc3)cc2)CN1C(=O)OC(C)(C)C)C(=O)O,pKi,[1],< 5.00
CC(C)(C)OC(=O)N1C[C@@H](Oc2ccc(-c3ccccc3)cc2)C[C@H]1C(=O)N[C@@H](Cc1ccc(Br)cc1)C(=O)NS(=O)(=O)c1ccccc1,pKi,[1],5.92
Cc1ccc(-c2ccc(O[C@H]3C[C@@H](C(=O)N[C@@H](Cc4ccccc4)C(=O)NS(=O)(=O)c4ccccc4)N(C(=O)OC(C)(C)C)C3)cc2)cc1,pKi,[1],5.80
Cc1ccc(S(=O)(=O)NC(=O)[C@H](Cc2ccc(Br)cc2)NC(=O)[C@@H]2C[C@H](Oc3ccc(-c4ccccc4)cc3)CN2C(=O)OC(C)(C)C)cc1,pKi,[1],6.00
CC(C)(C)OC(=O)N1C[C@@H](Oc2ccc(-c3ccccc3)cc2)C[C@H]1C(=O)N[C@@H](Cc1c[nH]c2ccccc12)C(=O)NS(=O)(=O)c1ccccc1,pKi,[1],5.49
CC(C)(C)OC(=O)N1C[C@@H](Oc2ccc(-c3ccccc3)cc2)C[C@H]1C(=O)N[C@H](C(=O)O)c1ccccc1,pKi,[1],< 5.00
CC(C)(C)OC(=O)N1C[C@@H](Oc2ccc(-c3ccccc3)cc2)C[C@H]1C(=O)NCC(=O)O,pKi,[1],< 5.00
Cc1ccc(S(=O)(=O)NC(=O)[C@H](Cc2ccccc2)NC(=O)[C@@H]2C[C@H](Oc3ccc(-c4ccccc4)cc3)CN2C(=O)OC(C)(C)C)cc1,pKi,[1],5.48
CC(C)(C)OC(=O)N1C[C@@H](Oc2ccc(-c3ccccc3)cc2)C[C@H]1C(=O)N[C@@H](Cc1ccccc1)C(=O)O,pKi,[1],5.08
CC(C)(C)OC(=O)N1C[C@@H](Oc2ccc(Br)cc2)C[C@H]1C(=O)N[C@H](C(=O)O)c1ccccc1,pKi,[1],< 5.00
CC(C)(C)OC(=O)N1C[C@@H](Oc2ccc(Br)cc2)C[C@H]1C(=O)NCC(=O)O,pKi,[1],< 5.00
Cc1ccc(-c2ccc(O[C@H]3C[C@@H](C(=O)N[C@@H](Cc4ccc(Br)cc4)C(=O)NS(=O)(=O)c4ccc(Cl)c([N+](=O)[O-])c4)N(C(=O)OC(C)(C)C)C3)cc2)cc1,pKi,[2],5.92
same,pIC50,[3],4.86
same,pKi,[4],6.26
same,pIC50,[5],4.66
same,pIC50,[6],4.83
CC(C)C[C@H](NC(=O)[C@@H]1C[C@H](Oc2ccc(Br)cc2)CN1C(=O)OC(C)(C)C)C(=O)O,pKi,[1],< 5.00
CC(C)(C)OC(=O)N1C[C@@H](Oc2ccc(-c3ccc(Cl)cc3)cc2)C[C@H]1C(=O)N[C@@H](Cc1ccc(Br)cc1)C(=O)NS(=O)(=O)c1ccc(Cl)c([N+](=O)[O-])c1,pKi,[2],5.68
same,pIC50,[3],4.95
same,pKi,[4],6.08
same,pIC50,[5],4.66
same,pIC50,[6],4.80
Cc1cc2c(C(C)C)c(O)c(O)c(C=O)c2c(O)c1-c1c(C)cc2c(C(C)C)c(O)c(O)c(C=O)c2c1O [GOSSYPOL],pKi,[1],6.41
same,pKi,[2],6.11
same,pIC50,[3],5.24
same,pIC50,[5],5.23
same,pIC50,[6],5.03
